Assay [1] concerns the target T1, Bcl-2-like protein 2 (Homo sapiens, UniProt Q92843).
T1 sequence (Q92843 whole entry): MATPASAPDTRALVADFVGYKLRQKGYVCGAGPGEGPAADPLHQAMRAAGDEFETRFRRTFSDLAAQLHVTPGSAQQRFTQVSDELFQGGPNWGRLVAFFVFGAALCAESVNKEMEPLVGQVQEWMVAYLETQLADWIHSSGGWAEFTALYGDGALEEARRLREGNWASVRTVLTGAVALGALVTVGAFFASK
The experiment in a line: Inhibition of Bak peptide binding to human recombinant Bcl-w. Put shortly:
(§1)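 Fluorescence polarization competition against 50 nM fluorescein-labelled Bak peptide, in PBS pH 7.0 with 1 mM DTT. Protein set for 60% peptide complex: Bcl-2 1000 nM, Bcl-XL 880nM, Bcl-w 1200 nM. Compounds added from 3-fold DMSO stock dilutions (10 mM down). Incubation 1 h at 23 °C, read in mP, peptide-only interference subtracted. Ki fitted from FP change versus competitor concentration.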

For assay [2], the target named is Apoptosis regulator Bcl-2 (Homo sapiens, UniProt P10415). The experiment in a line: Inhibition of Bak peptide binding to human recombinant Bcl2. In a few lines: as §1
Chain of Apoptosis regulator Bcl-2 (P10415 whole entry): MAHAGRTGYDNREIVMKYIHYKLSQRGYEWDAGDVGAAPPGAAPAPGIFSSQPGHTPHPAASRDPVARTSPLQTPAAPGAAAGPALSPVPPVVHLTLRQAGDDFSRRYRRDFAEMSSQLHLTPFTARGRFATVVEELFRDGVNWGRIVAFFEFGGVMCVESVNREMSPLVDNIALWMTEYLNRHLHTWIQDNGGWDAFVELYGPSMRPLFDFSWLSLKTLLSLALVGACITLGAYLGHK
The nature of assay [3]: Induction of cytochrome c release from mouse liver mitochondria. Format: functional. Put shortly:
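Mouse liver mitochondria were isolated by differential centrifugation in Tris-MOPS/EGTA/sucrose buffer pH 7.4 and diluted to 1mg/ml in KCl-based buffer. They were incubated 1 hour at 30 °C with increasing compound concentrations, with DMSO kept equal, then pelleted at 13,000g for 10 minutes. Cytochrome c release was assessed, and the concentration giving 50% release was reported.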

Molecules are shown by their SMILES. Some results are limits rather than exact numbers.

Broadly, the Ki is a dissociation constant, usually derived from enzyme kinetics or from competition with a known ligand. A word on the IC50: it is the concentration that gives 50% inhibition. High values mean lower potency, low ones higher potency.

As for `O=C(OCCOC(=O)[C@H](Cc1ccccc1)N1C(=O)/C(=C/c2ccc(Br)cc2)SC1=S)[C@H](Cc1ccccc1)N1C(=O)/C(=C/c2ccc(Br)cc2)SC1=S`, the Ki in assay [1] was 101 µM; in assay [2], 243 µM.

With `O=C(O)[C@H](Cc1ccccc1)N1C(=O)/C(=C/c2ccc(OCCOCCOc3ccc(/C=C4\SC(=S)N([C@@H](Cc5ccccc5)C(=O)O)C4=O)cc3)cc2)SC1=S`, the values for the inhibition constant Ki in assay [1] and in assay [2] were 2.2 µM and 4.3 µM, respectively.

`CCOC(=O)[C@H](Cc1ccccc1)N1C(=O)/C(=C/c2ccc(OCOc3ccc(/C=C4\SC(=S)N([C@@H](Cc5ccccc5)C(=O)OCC)C4=O)cc3)cc2)SC1=S`: the values for the Ki in assay [1] and in assay [2] were 39.2 µM and 226 µM, respectively.

As for `O=C(O)[C@H](Cc1ccccc1)N1C(=O)/C(=C/c2ccc(OCOc3ccc(/C=C4\SC(=S)N([C@@H](Cc5ccccc5)C(=O)O)C4=O)cc3)cc2)SC1=S`, the Ki came to 2.3 µM in assay [1] and 4.3 µM in assay [2].

`O=C(OCCOCCOCCOC(=O)[C@H](Cc1ccccc1)N1C(=O)/C(=C/c2ccc(Br)cc2)SC1=S)[C@H](Cc1ccccc1)N1C(=O)/C(=C/c2ccc(Br)cc2)SC1=S`: the Ki in assay [1] came out at 88.3 µM; in assay [2] it was 161 µM.

With `O=C(OCCOCCOC(=O)[C@H](Cc1ccccc1)N1C(=O)/C(=C/c2ccc(Br)cc2)SC1=S)[C@H](Cc1ccccc1)N1C(=O)/C(=C/c2ccc(Br)cc2)SC1=S`, the Ki in assay [1] was 99 µM; in assay [2] it was greater than 1000 µM.

Regarding `O=C(O)[C@H](Cc1ccccc1)N1C(=O)/C(=C/c2ccc(OCCOCCOCCOc3ccc(/C=C4\SC(=S)N([C@@H](Cc5ccccc5)C(=O)O)C4=O)cc3)cc2)SC1=S`, the Ki in assay [1] worked out at 13.7 µM; in assay [2] it was 21.2 µM.

On to `O=C(O)[C@H](Cc1ccccc1)N1C(=O)/C(=C/c2ccc(OCCOc3ccc(/C=C4\SC(=S)N([C@@H](Cc5ccccc5)C(=O)O)C4=O)cc3)cc2)SC1=S`, for which the Ki in assay [1] came out at 1.3 µM; in assay [2], 1.7 µM. Moreover, in assay [3], the IC50 is 6.1 µM.

For the molecule `CCOC(=O)[C@H](Cc1ccccc1)N1C(=O)/C(=C/c2ccc(Br)cc2)SC1=S`, the Ki worked out at 116 µM in assay [1] and 260 µM in assay [2].

Consider `O=C(O)[C@H](Cc1ccccc1)N1C(=O)/C(=C/c2ccc(Br)cc2)SC1=S`, for which, in assay [3], the IC50 stood at 69.1 µM.

The values are drawn from ChEMBL document CHEMBL1142253, “Development of dimeric modulators for anti-apoptotic Bcl-2 proteins” (Bioorg Med Chem Lett, 2008).
